Measurements from ChEMBL document CHEMBL4382276, “New in Vitro Assay Measuring Direct Interaction of Nonsense Suppressors with the Eukaryotic Protein Synthesis Machinery” (ACS Med Chem Lett, 2018).
Calls of active or inactive are those of the source. The rule behind the calls is not given here.

Experiments:
[1] = Induction of read through activity at cricket paralysis virus-internal ribosome entry site premature termination codon UGA assessed as increase in octapeptide formation from FKVRQ-tRNAGln measured after 20 mins in presence of Typ-tRNA, Leu-tRNA and [35S]-Met-tRNA by co-sedimentation assay
Cricket paralysis virus [2] = experiment: Induction of read through activity at cricket paralysis virus-internal ribosome entry site premature termination codon UGA assessed as ratio of plateau octapeptide to FKVRQ-tRNAGln measured after 20 mins in presence of Typ-tRNA, Leu-tRNA and [35S]-Met-tRNA by co-sedimentation assay
[3] = at cricket paralysis virus-internal ribosome entry site codon UGG assessed as from FKVRQ-tRNAGln at EC50 to 2 times EC50 measured after 20 mins in presence of Typ-tRNA, Leu-tRNA and [35S]-Met-tRNA by co-sedimentation assay
[4] = Induction of 80S ribosome-internal ribosome entry site (unknown origin) precipitable particle formation at 30 uM measured after 20 mins
[5] = Induction of [35S]Met-tRNA (unknown origin) precipitable particle formation at 30 uM measured after 20 mins
Cricket paralysis virus [6] = experiment: (§1) Induction of read through activity at cricket paralysis virus-internal ribosome entry site codon UGG assessed as rate constant for octapeptide formation from FKVRQ-tRNAGln at 5 uM preincubated for 30 secs in presence of Typ-tRNA followed by Leu-tRNA and [35S]-Met-tRNA addition by co-sedimentation assay
Outline: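 POST5 complex (0.02 μM) mixed with Trp-tRNATrp, Leu-tRNALeu and [35S]-Met-tRNAMet (0.08 μM each), eEF1A (0.08 μM), eEF2 (1.0 μM), eRF1 (0.010 μM) and eRF3 (0.020 μM), with or without NonSup. Incubation at 37 °C in Tris-HCl pH 7.5 buffer for 30 s to 20 min. Quench with 0.5 M MES pH 6.0 at 0 °C, ultracentrifuge through 1.1 M sucrose, and count ribosome-cosedimenting [35S] octapeptidyl-tRNA.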

Cricket paralysis virus [7] = experiment: Induction of read through activity at cricket paralysis virus-internal ribosome entry site premature termination codon UGA assessed as eEF2-induced 80S-Stop-IRES-PRE6 formation from 80S-Stop-IRES-POST5 at 1 to 10 uM by FRET assay
[8] = Induction of read through activity at cricket paralysis virus-internal ribosome entry site codon UGG assessed as eEF2-induced 80S-Trp-IRES-PRE6 formation from 80S-Trp-IRES-POST5 by FRET assay
[9] = Induction of read through activity at cricket paralysis virus-internal ribosome entry site codon UGA assessed as increase in octapeptide formation from FKVRQ-tRNAGln at 30 to 600 uM measured after 20 mins in presence of Typ-tRNA, Leu-tRNA and [35S]-Met-tRNA by co-sedimentation assay
Cricket paralysis virus [10] = experiment: Inhibition of read through activity at cricket paralysis virus-internal ribosome entry site premature termination codon UGA assessed as decrease in octapeptide formation from FKVRQ-tRNAGln at 600 uM measured after 20 mins in presence of Typ-tRNA, Leu-tRNA and [35S]-Met-tRNA by co-sedimentation assay
[11] = Inhibition of read through activity at cricket paralysis virus-internal ribosome entry site codon UGG assessed as decrease in octapeptide formation from FKVRQ-tRNAGln at 600 uM measured after 20 mins in presence of Typ-tRNA, Leu-tRNA and [35S]-Met-tRNA by co-sedimentation assay
Cricket paralysis virus [12] = experiment: as §1, with “at 500” for “at 5”
Outline: (§2)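 Time course with the same components: POST5 complex 0.02 μM, aminoacyl-tRNAs 0.08 μM each, eEF1A, eEF2, eRF1 0.010 μM, eRF3 0.020 μM, Buffer 4, 37 °C. Aliquots taken from 30 s to 20 min and MES-quenched. Octapeptide measured by ribosome cosedimentation or by base release and thin layer electrophoresis. Rate constants derived from the time courses.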

Cricket paralysis virus [13] = experiment: as §1, with “site premature termination” for “site”, “codon UGA” for “codon UGG”, “at 500” for “at 5”; outline: as §2

| EC50 [1] | Ratio (Cricket paralysis virus [2]) | Activity [3] | Structure (SMILES) | other results |
| --- | --- | --- | --- | --- |
| 0.4 to 4 µM | 0.1 to 0.3 | Not Active | NCCC[C@H](N)CC(=O)NCCC[C@H](N)CC(=O)NCCC[C@H](N)CC(=O)NCCC[C@H](N)CC(=O)N[C@@H]1[C@H](O)[C@@H](OC(N)=O)[C@@H](CO)O[C@H]1NC1=N[C@@H]2C(=O)NC[C@@H](O)[C@H]2N1 |  |
| 170 to 350 µM | 0.1 to 0.16 | Not Active | COc1cccc(-n2c(SCC(=O)Nc3ccc(F)cc3)nnc2-c2ccccn2)c1 |  |
|  | 0.1 to 0.3 | Not Active | COc1cccc2c1C(=O)c1c(O)c3c(c(O)c1C2=O)C[C@@](O)(C(=O)CO)C[C@@H]3O[C@H]1C[C@H](N)[C@H](O)[C@H](C)O1 [DOXORUBICIN] | Activity [4]: Active; Activity [5]: Active |
| 0.4 to 4 µM | 0.1 to 0.3 | Not Active | C[C@H](N)[C@H]1O[C@@H](O[C@@H]2[C@@H](O)[C@H](N)C[C@H](N)[C@H]2O[C@H]2O[C@H]([C@@H](C)O)[C@@H](O)[C@H](O)[C@H]2N)[C@H](O)[C@@H]1O |  |
| 0.4 to 4 µM | 0.1 to 0.3 | Not Active | NCCC[C@H](N)CC(=O)NCCC[C@H](N)CC(=O)NCCC[C@H](N)CC(=O)NCCC[C@H](N)CC(=O)NCCC[C@H](N)CC(=O)NCCC[C@H](N)CC(=O)NCCC[C@H](N)CC(=O)N[C@@H]1[C@H](O)[C@@H](OC(N)=O)[C@@H](CO)O[C@H]1NC1=N[C@@H]2C(=O)NC[C@@H](O)[C@H]2N1 |  |
|  | 0.1 to 0.3 | Not Active | CN(CC(=O)O)NC(=O)C[C@H](N)C[C@@H](O)CN [NEGAMYCIN] |  |
| 0.4 to 4 µM | 0.1 to 0.3 | Not Active | CN[C@@H]1[C@@H](O)[C@@H](O[C@@H]2[C@@H](O)[C@H](O[C@H]3O[C@H](CO)[C@@H](O)[C@H](O)[C@H]3N)[C@@H](N)C[C@H]2N)OC[C@]1(C)O |  |
| 0.4 to 4 µM | 0.1 to 0.3 | Not Active | CN[C@@H]1[C@@H](O)[C@@H](O[C@@H]2[C@@H](O)[C@H](O[C@H]3O[C@H](CN)[C@@H](O)[C@H](O)[C@H]3O)[C@@H](N)C[C@H]2N)OC[C@]1(C)O [BETAMICIN] |  |
|  |  |  | CC[C@H]1OC(=O)C[C@@H](O)[C@H](C)[C@@H](O[C@@H]2O[C@H](C)[C@@H](O[C@H]3C[C@@](C)(O)[C@@H](O)[C@H](C)O3)[C@H](N(C)C)[C@H]2O)[C@@H](CC=O)C[C@@H](C)C(=O)/C=C/C(C)=C/[C@@H]1CO[C@@H]1O[C@H](C)[C@@H](O)[C@@H](OC)[C@H]1OC [TYLOSIN] | Activity [9]: Not Active |
|  |  |  | C/C=C(\C)C(=O)O[C@H]1[C@H](OC(C)=O)[C@]2(CO)[C@H](O)C[C@@H]3C(=CC[C@H]4[C@H]3CC[C@@H]3[C@@H]4CC[C@H](O[C@@H]4O[C@H](C(=O)O)[C@@H](O[C@@H]5O[C@H](CO)[C@@H](O)[C@H](O)[C@H]5O)[C@H](O)[C@H]4O[C@@H]4O[C@H](CO)[C@@H](O)[C@H](O)[C@H]4O)[C@]3(C)CO)[C@@H]2CC1(C)C | inhibition (Cricket paralysis virus [10]): Active; inhibition (INH) [11]: Active; Activity [9]: Not Active |
| 0.4 to 4 µM | 0.1 to 0.3 | Not Active | NCCC[C@H](N)CC(=O)NCCC[C@H](N)CC(=O)NCCC[C@H](N)CC(=O)NCCC[C@H](N)CC(=O)NCCC[C@H](N)CC(=O)NCCC[C@H](N)CC(=O)N[C@@H]1[C@H](O)[C@@H](OC(N)=O)[C@@H](CO)O[C@H]1NC1=N[C@@H]2C(=O)NC[C@@H](O)[C@H]2N1 |  |
|  |  |  | CC[C@H]1OC(=O)[C@H](C)[C@@H](O[C@H]2C[C@@](C)(OC)[C@@H](O)[C@H](C)O2)[C@H](C)[C@@H](O[C@@H]2O[C@H](C)C[C@H](N(C)C)[C@H]2O)[C@](C)(O)C[C@@H](C)CN(C)[C@H](C)[C@@H](O)[C@]1(C)O [AZITHROMYCIN] | Activity [9]: Not Active |
| 170 to 350 µM | 0.1 to 0.16 | Not Active | N=C1NC(=O)/C(=C/c2ccc(-c3ccccc3[N+](=O)[O-])o2)S1 |  |
| 0.4 to 4 µM | 0.1 to 0.3 | Not Active | NCCC[C@H](N)CC(=O)NCCC[C@H](N)CC(=O)NCCC[C@H](N)CC(=O)NCCC[C@H](N)CC(=O)NCCC[C@H](N)CC(=O)N[C@@H]1[C@H](O)[C@@H](OC(N)=O)[C@@H](CO)O[C@H]1NC1=N[C@@H]2C(=O)NC[C@@H](O)[C@H]2N1 |  |
| 0.4 to 4 µM | 0.1 to 0.3 | Not Active | C[C@@H](O)[C@H]1O[C@H](O[C@H]2[C@H](O[C@@H]3O[C@H](CN)[C@@H](O)[C@H]3O)[C@@H](O)[C@H](NC(=O)[C@@H](O)CCN)C[C@@H]2N)[C@H](N)[C@@H](O)[C@@H]1O |  |
|  |  |  | CCOCCCNC(=O)N1CCN(Cc2ccc3c(c2)OCO3)CC1 | Activity [9]: Not Active |
| 170 to 350 µM | 0.1 to 0.16 | Not Active | O=C(O)c1cccc(-c2noc(-c3ccccc3F)n2)c1 [ATALUREN] | K (Cricket paralysis virus [12]): 1 to 1.6 min⁻¹; K (Cricket paralysis virus [13]): 0.14 min⁻¹ |

| Structure (SMILES) | EC50 [1] | Ratio (Cricket paralysis virus [2]) | Activity [3] | other results |
| --- | --- | --- | --- | --- |
| NCCC[C@H](N)CC(=O)N[C@@H]1[C@H](O)[C@@H](OC(N)=O)[C@@H](CO)O[C@H]1NC1=N[C@@H]2C(=O)NC[C@@H](O)[C@H]2N1 | 0.4 to 4 µM | 0.1 to 0.3 | Not Active |  |
| CN[C@@H]1[C@@H](O)[C@@H](O[C@@H]2[C@@H](O)[C@H](O[C@H]3O[C@H]([C@H](C)O)[C@@H](O)[C@H](O)[C@H]3N)[C@@H](N)C[C@H]2N)OC[C@]1(C)O | 0.98 µM | 0.1 to 0.3 | Not Active | K (Cricket paralysis virus [6]): 1 to 1.6 min⁻¹; Activity (Cricket paralysis virus [7]): Active; Activity [8]: Not Active |
| NCCC[C@H](N)CC(=O)NCCC[C@H](N)CC(=O)N[C@@H]1[C@H](O)[C@@H](OC(N)=O)[C@@H](CO)O[C@H]1NC1=N[C@@H]2C(=O)NC[C@@H](O)[C@H]2N1 [STREPTOTHRICIN E] | 0.4 to 4 µM | 0.1 to 0.3 | Not Active |  |
| NCCC[C@H](N)CC(=O)NCCC[C@H](N)CC(=O)NCCC[C@H](N)CC(=O)N[C@@H]1[C@H](O)[C@@H](OC(N)=O)[C@@H](CO)O[C@H]1NC1=N[C@@H]2C(=O)NC[C@@H](O)[C@H]2N1 | 0.4 to 4 µM | 0.1 to 0.3 | Not Active |  |
